PP5 inh: PP5 (human) phosphatase inhibition; P53041; purified PP5c, OMFP substrate fluorescence; inhibition, % at 6.7 µM; 320,000 compounds, 0.18% hits; AID 1987;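 active = inhibition above the campaign's mean inhibition across all tested compounds plus 3 SD, cut at about 9.5% in these data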
Scp-1 inhibitor: Scp-1 (human) phosphatase inhibition | 340,000 compounds, 0.88% hits | Q9GZU7 | AID 493091 | inhibition, % at 20 µM | Recombinant Scp1, phosphopeptide, malachite green phosphate absorbance;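 active = inhibition above about 50% at 20 µM, limit read from the data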
Target sequence (Q9GZU7 76-261 limits assumed): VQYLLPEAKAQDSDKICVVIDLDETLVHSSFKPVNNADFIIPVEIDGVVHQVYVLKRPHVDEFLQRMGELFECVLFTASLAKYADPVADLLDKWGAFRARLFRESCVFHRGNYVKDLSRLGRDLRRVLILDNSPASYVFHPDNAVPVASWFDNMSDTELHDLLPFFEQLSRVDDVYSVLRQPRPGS
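Assay system: SCP-1 catalytic fragment, aa 76-261 | Buffer or medium: Tris acetate buffer pH 5.5 with MgCl2 and Tween-20 | Compound: One concentration, 20 µM, with 1.0% DMSO | Also added: Phospho 17-mer peptide substrate | Signal: Absorbance at 630 nm | Incubation: 45 min enzyme reaction at room temperature | Measure: % inhibition of SCP-1 phosphate liberation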
PP1 inh: blocks human PP1-alpha phosphatase, a PP5 counter-screen | inhibition, % at 6.7 µM | 320,000 compounds, 0.9% hits | AID 2235 | P62136 | purified PP1alpha, OMFP fluorescence;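 active = inhibition above the mean inhibition of all tested compounds plus 3 SD, computed separately for each screening campaign, cut at about 15% in these data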
Target sequence (P62136 whole entry, looked up): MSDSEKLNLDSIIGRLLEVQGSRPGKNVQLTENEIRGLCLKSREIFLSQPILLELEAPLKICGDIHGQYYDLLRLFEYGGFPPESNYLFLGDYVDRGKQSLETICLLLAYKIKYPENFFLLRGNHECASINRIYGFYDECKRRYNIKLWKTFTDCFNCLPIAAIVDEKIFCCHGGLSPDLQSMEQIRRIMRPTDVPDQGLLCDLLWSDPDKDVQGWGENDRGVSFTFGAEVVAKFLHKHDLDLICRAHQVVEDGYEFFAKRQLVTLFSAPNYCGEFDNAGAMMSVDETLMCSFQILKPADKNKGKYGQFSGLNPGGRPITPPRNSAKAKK
STEP block: blocks human striatal-enriched tyrosine phosphatase; recombinant STEP, OMFP fluorogenic substrate, fluorescence; inhibition, % at 20 µM; 360,000 compounds, 0.25% hits; P54829;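 active = inhibition at 20 µM, scaled per plate between control wells, above about 37%, limit read from the data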
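Assay system: isolated STEP enzyme / Timing: 20 min at room temperature, dark / Doses: 20 µM, 1% DMSO / Technique: fluorescence intensity, excitation 480 nm, emission 540 nm / Reagent: fluorogenic phosphatase substrate OMFP at 25 µM final / Measure: percent inhibition scaled to no-enzyme and uninhibited-enzyme controls, plate-pattern corrected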
LMPTP inh: LMPTP (human) inhibition; P24666; recombinant LMPTP-A, OMFP fluorogenic substrate, fluorescence intensity; inhibition, % at 20 µM; 360,000 compounds, 0.22% hits;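 active = compounds that cut the enzyme signal by at least half of the control window in the single-dose screen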
Target sequence (P24666 whole entry, looked up): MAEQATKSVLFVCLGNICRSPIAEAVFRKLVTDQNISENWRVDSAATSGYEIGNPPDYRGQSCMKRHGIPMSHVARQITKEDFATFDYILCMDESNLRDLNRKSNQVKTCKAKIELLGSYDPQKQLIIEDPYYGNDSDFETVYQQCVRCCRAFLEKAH
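Test system: LMPTP-A, protein tyrosine phosphatase of low molecular weight; Input: 0.625 nM enzyme; Incubation: 50 min dark incubation at room temperature; Signal: endpoint fluorescence intensity from OMFP dephosphorylation; Read-out basis: % inhibition versus control wells.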
Scp1 confirm: Scp-1 (human) inhibition, single-dose confirmed | shares compounds with Scp-1 inhibitor | recombinant SCP-1 catalytic domain, phosphate release, malachite green absorbance | inhibition, % at 20 µM | 2,500 compounds, 61% hits
MG interference: interferes with malachite green readout, flagging false Scp-1 hits; shares compounds with Scp-1 inhibitor; Colorimetric interference counterscreen, malachite green absorbance 630 nm; apparent inhibition (interference), % at 20 µM; 2,500 tested, under 10 active; AID 540313;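 note: compounds added after enzyme reaction finished so only phosphate colour detection is probed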
Scp1 DSF: binds human Scp-1, shifting its melting temperature | shares compounds with Scp-1 inhibitor | Recombinant SCP1, Sypro Orange thermal shift Tm | thermal shift relative to vanadate control, % at 40 µM | 1,500 compounds, 25% hits;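 active = substances whose mean melting-temperature shift, as a percentage of the reference inhibitor's shift, reaches about 5.3%, limit read from the data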
Large screens that a line does not name were inactive (follow-up assays come after a bar, where shown). Hits are enriched below; roughly 1.9% of the tested compounds scored in any of these assays.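 Rule for the calls, unless noted: active = inhibition of at least 30% at 20 µM; inactive = the rest.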

Cc1ccc(/C=N/Nc2nc3ccccc3s2)o1	none
O=S(=O)(c1cccs1)N1CCN(CCc2ccccc2)CC1	none
Cc1sc2ncnc(SCC(=O)Nc3ncccc3O)c2c1C	Scp-1 inhibitor 59 | Scp1 confirm 72 | MG interference inactive | Scp1 DSF 9.8
CC(=O)c1cccc(NC(=O)NNC(=O)c2ccc3ccccc3c2)c1	none
Cc1cc(NS(=O)(=O)c2ccc(NC(=O)COc3ccccc3C(C)C)cc2)no1	none
CC1=C(C(=O)N(C(C)C)C(C)C)CC(CC(=O)NC2CCCC2)C(=O)N1CCC1=CCCCC1 (stereo not drawn)	none (no result: PP5 inh, Scp-1 inhibitor, PP1 inh)
CCCCn1c2c(c(=N)c3c1CCC3)CCC2	Scp-1 inhibitor 94 | Scp1 confirm inactive | MG interference inactive
O=C(COC(=O)c1cccnc1Cl)NCc1ccco1	Scp-1 inhibitor 92 | Scp1 confirm 70 | MG interference inactive | Scp1 DSF inactive
Nc1ccc2cccc(O)c2c1	Scp-1 inhibitor 55.9 (no result: PP5 inh, PP1 inh) | Scp1 confirm 53.8 | MG interference inactive | Scp1 DSF 12.6
Cn1c[n+](C)cc1/C=N/O	none
O=C(NNc1ncnc2c1cnn2-c1ccccc1)c1cccs1	none
CCOC(=O)Cn1c(=O)n(Cc2ccco2)c(=O)c2ccc(C(=O)NCCc3ccccc3)cc21	none
Cc1ccccc1-n1c(SCC(=O)N2CCCCC2)nc(O)cc1=O	none (no result: PP5 inh, PP1 inh)
COc1cc(/C=C(\C(=O)O)c2ccc(S(=O)(=O)N3CCCC3)s2)cc(OC)c1	none (no result: PP5 inh, PP1 inh)
CC(C)c1ccc(NS(=O)(=O)c2ccc3c(c2)oc(=O)n3C)cc1	none | Scp1 confirm inactive | MG interference inactive
Cc1cccc(-c2nc(S(=O)(=O)c3ccccc3)c(N3CCOCC3)o2)c1	Scp-1 inhibitor 54 | Scp1 confirm inactive | MG interference inactive
O=C(COc1ncnc2ccccc12)N1CCN(C(=O)c2ccco2)CC1	none
Cc1cccc(C)c1NC(=S)NCCCN1CCCC1=O	none | Scp1 confirm inactive | MG interference inactive
O=C(CSc1nncc(=O)[nH]1)NCc1ccccc1	none
COC/C=C/C1=CC2=CC(=O)C(C)(OC(=O)c3cnc4ccccc4n3)C(=O)C2=CN1C1CC1 (stereo not drawn)	none
CCn1c(SCC(=O)N/N=C/c2ccc(C)o2)nnc1-c1ccccc1	none
O=c1c2ccccc2nc(SCc2ccc([N+](=O)[O-])cc2)n1-c1ccccc1	none
O=C(Cn1c(=O)cnc2ccccc21)Nc1cc(Cl)ccc1N1CCOCC1	Scp-1 inhibitor 53 (no result: PP5 inh, PP1 inh) | Scp1 confirm 48 | MG interference inactive | Scp1 DSF inactive
COc1ccc(NC2CCCN(C(=O)CSc3ccccn3)C2)cc1OC (stereo not drawn)	none
CC1CCCC(C)N1C(=O)COC(=O)/C=C/c1ccc(Br)o1 (stereo not drawn)	Scp-1 inhibitor 92 (no result: PP5 inh, PP1 inh) | Scp1 confirm 58 | MG interference inactive | Scp1 DSF inactive
O=C(CSc1n[nH]c(-c2ccncc2)n1)Nc1ccc(Cl)c(Cl)c1	Scp-1 inhibitor 52.4 | Scp1 confirm inactive | MG interference inactive
CCOC(=O)C1=C(COC(=O)/C=C/c2ccco2)NC(=O)NC1C (stereo not drawn)	Scp-1 inhibitor 66 | Scp1 confirm 55 | MG interference inactive | Scp1 DSF inactive
Cc1ccccc1N=C1NC(=O)C(CO)(CO)S1	none (no result: PP5 inh, PP1 inh)
COC(=O)C1=C(C)N(C)C(C)=C(C(=O)OC)C1c1ccccc1C	none
CCOC(=O)/C=C1\CC(C(=O)OCC)Oc2c(OC)cccc21 (stereo not drawn)	Scp-1 inhibitor 103 (no result: PP5 inh, PP1 inh) | Scp1 confirm 67 | MG interference inactive | Scp1 DSF inactive
C#CCSc1nc2sc3c(c2c(=O)n1C)CCC3	Scp-1 inhibitor 75, STEP block 93 | Scp1 confirm 48 | MG interference inactive | Scp1 DSF inactive
Cc1c(CCC(=O)O)c(=O)oc2c(C)c3occ(-c4ccc(Br)cc4)c3cc12	Scp-1 inhibitor 67, LMPTP inh 90 (no result: PP5 inh, PP1 inh) | Scp1 confirm 66 | MG interference inactive | Scp1 DSF inactive
Cc1sc(NC(=O)c2ccco2)nc1-c1ccccc1	none
CCNC(=S)NS(=O)(=O)c1ccc(C)cc1	none
O=C(NCCc1ccccc1)C1CC(=O)N(CCc2ccccc2)C1 (stereo not drawn)	none | Scp1 confirm inactive | MG interference inactive
COc1ccc(C(=O)C2CCN(CC(=O)NCc3ccccc3)CC2)cc1	none
CC(NC(=O)OCc1ccccc1)c1ccccc1 (stereo not drawn)	none
CCn1c2ccccc2c2cc(NC(=O)c3cccc([N+](=O)[O-])c3C)ccc21	none
COc1ccc(N2CC(C(=O)Nc3ccc(S(=O)(=O)N4CCCC4)cc3)CC2=O)cc1 (stereo not drawn)	Scp-1 inhibitor 54 | Scp1 confirm inactive | MG interference inactive
COc1cc(OC)c2cc(C(=O)N/N=C/c3cccc(OC)c3O)[nH]c2c1	none
C[C@H](CO)N1C[C@H](C)[C@@H](CN(C)C(=O)NC2CCCCC2)Oc2ccc(NS(=O)(=O)c3cn(C)cn3)cc2C1=O	none (no result: PP5 inh, PP1 inh)
NS(=O)(=O)c1ccc(CNC(=O)Cc2cccs2)cc1	Scp-1 inhibitor 83, LMPTP inh 50 | Scp1 confirm 48 | MG interference inactive | Scp1 DSF 6.9
CC(=O)c1ccccc1NS(=O)(=O)c1cccc2nsnc12	Scp-1 inhibitor 80.0, STEP block 96.7, LMPTP inh 68.1 | Scp1 confirm 51.3 | MG interference inactive | Scp1 DSF inactive
O=C(COc1ncnc2sccc12)N1CCN(C(=O)c2ccco2)CC1	Scp-1 inhibitor 92 | Scp1 confirm 64 | MG interference inactive | Scp1 DSF inactive
O=C(Nc1ccc2c(c1)OCCO2)C(c1ccccc1F)n1c(=O)c(-c2ccco2)nc2ccccc21 (stereo not drawn)	none (no result: PP5 inh, Scp-1 inhibitor, PP1 inh, STEP block)
O=C(Nc1ccc2c(c1)OCO2)Nc1ccc2c(c1)OCO2	none
C[C@H](CO)N1C[C@H](C)[C@@H](CN(C)S(=O)(=O)c2ccccc2)Oc2ccc(NC(=O)c3ccncc3)cc2C1=O	none (no result: PP5 inh, PP1 inh)
COc1ccc(CC(=O)Nc2ncc([N+](=O)[O-])s2)cc1OC	Scp-1 inhibitor 71 | Scp1 confirm 66 | MG interference inactive | Scp1 DSF 12
Cc1ccccc1NC(=O)CSc1n[nH]c(-c2ccccn2)n1	Scp-1 inhibitor 63 | Scp1 confirm inactive | MG interference inactive
